Measurements taken from ChEMBL document CHEMBL1153752, “Hymenopsins A and B and a macrophorin analogue from a fungicolous Hymenopsis sp” (2010).
Activity calls are given as the source filed them. The rule behind the calls is not given here.

How the values were obtained:
Candida albicans [1] = experiment: Antifungal activity against Candida albicans ATCC 14053 at 200 ug/disk by disk diffusion method; format: functional, organism-based
In short: (§1)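 Standard paper-disk diffusion assay. Test material was loaded at 200 μg/disk, and gentamicin sulfate was run as the standard at 50 μg/disk. The C. albicans assay used the same 200 μg/disk level. The read-out was the diameter of the zone of inhibition in mm.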

Bacillus subtilis [2] = experiment: Antibacterial activity against Bacillus subtilis ATCC 6051 at 200 ug/disk by disk diffusion method; format: functional; conditions: for zone of inhibition at 200 µg/disc: read-out: IZ; in short: as §1
Fusarium verticillioides [3] = experiment: Antifungal activity against Fusarium verticillioides NRRL 25457 at 200 ug/disk by disk diffusion method; format: functional
Aspergillus flavus [4] = experiment: Antifungal activity against Aspergillus flavus NRRL 6541 at 200 ug/disk by disk diffusion method; format: functional
Staphylococcus aureus [5] = experiment: Antibacterial activity against Staphylococcus aureus ATCC 25923 at 200 ug/disk by disk diffusion method; format: functional; conditions: for zone of inhibition at 200 µg/disc: read-out: IZ; in short: as §1
Bacillus subtilis [6] = experiment: Antibacterial activity against Bacillus subtilis ATCC 6051 at 50 ug/disk by disk diffusion method; format: functional, organism-based; in short: as §1
Staphylococcus aureus [7] = experiment: Antibacterial activity against Staphylococcus aureus ATCC 25923 at 50 ug/disk by disk diffusion method; format: functional, organism-based; in short: as §1
Fusarium verticillioides [8] = experiment: Antifungal activity against Fusarium verticillioides NRRL 25457 at 25 ug/disk by disk diffusion method; format: functional, organism-based
Aspergillus flavus [9] = experiment: Antifungal activity against Aspergillus flavus NRRL 6541 at 25 ug/disk by disk diffusion method; format: functional, organism-based
Candida albicans [10] = experiment: Antifungal activity against Candida albicans ATCC 14053 at 25 ug/disk by disk diffusion method; format: functional, organism-based

C=C1CC[C@H]2[C@](C)(CO)CCC[C@]2(C)[C@H]1C[C@@]12O[C@@H]1C(=O)[C@]1(CO)O[C@@H]1C2=O
inhibition zone (IZ) (Candida albicans [1]): inactive | zone of inhibition at 200 µg/disc (Bacillus subtilis [2]): 32 mm | zone of inhibition at 200 µg/disc (Fusarium verticillioides [3]; read-out: IZ): 20 mm | zone of inhibition at 200 µg/disc (Aspergillus flavus [4]; read-out: IZ): 20 mm | zone of inhibition at 200 µg/disc (Staphylococcus aureus [5]): 32 mm

C[C@@]1(CO)CCC[C@]2(C)[C@H]3C[C@@]45O[C@@H]4[C@H](O)[C@]4(CO)O[C@@H]4[C@]5(O)CC3=CC[C@@H]12
inhibition zone (IZ) (Candida albicans [1]): inactive | inhibition zone (IZ) (Bacillus subtilis [2]): inactive | inhibition zone (IZ) (Fusarium verticillioides [3]): inactive | inhibition zone (IZ) (Aspergillus flavus [4]): inactive | inhibition zone (IZ) (Staphylococcus aureus [5]): inactive

C[C@@]1(CO)CCC[C@]2(C)[C@H]3C[C@@]45O[C@@H]4C(=O)[C@]4(CO)O[C@@H]4[C@]5(O)CC3=CC[C@@H]12 [HYMENOPSIN B]
inhibition zone (IZ) (Candida albicans [1]): inactive | zone of inhibition at 200 µg/disc (Bacillus subtilis [2]): 21 mm | inhibition zone (IZ) (Fusarium verticillioides [3]): inactive | inhibition zone (IZ) (Aspergillus flavus [4]): inactive | zone of inhibition at 200 µg/disc (Staphylococcus aureus [5]): 21 mm

GENTAMICIN SULFATE
inhibition zone (IZ) (Bacillus subtilis [6]): 25 mm | inhibition zone (IZ) (Candida albicans [1]): inactive | inhibition zone (IZ) (Staphylococcus aureus [7]): 25 mm

NYSTATIN
inhibition zone (IZ) (Fusarium verticillioides [8]): Active | inhibition zone (IZ) (Aspergillus flavus [9]): Active | inhibition zone (IZ) (Candida albicans [10]): Active
